Results published in ChEMBL document CHEMBL3871264, “Design of a novel thiophene inhibitor of 15-lipoxygenase-1 with both anti-inflammatory and neuroprotective properties” (Eur J Med Chem, 2016).
Activity calls are given as the source filed them. The calls are words filed in the database; no cut-off is given here.

What was measured:
[1] = target: T1, Polyunsaturated fatty acid lipoxygenase ALOX15 (Mus musculus) (UniProt P39654); assay: Inhibition of 15-LOX-1 in mouse HT22 cells assessed as protection against glutamate-induced cell death by measuring increase in cell viability up to 20 uM cotreated with glutamate for 14 to 16 hrs by MTT assay; assay type: cell-based; details: HT-22
T1 sequence (whole entry): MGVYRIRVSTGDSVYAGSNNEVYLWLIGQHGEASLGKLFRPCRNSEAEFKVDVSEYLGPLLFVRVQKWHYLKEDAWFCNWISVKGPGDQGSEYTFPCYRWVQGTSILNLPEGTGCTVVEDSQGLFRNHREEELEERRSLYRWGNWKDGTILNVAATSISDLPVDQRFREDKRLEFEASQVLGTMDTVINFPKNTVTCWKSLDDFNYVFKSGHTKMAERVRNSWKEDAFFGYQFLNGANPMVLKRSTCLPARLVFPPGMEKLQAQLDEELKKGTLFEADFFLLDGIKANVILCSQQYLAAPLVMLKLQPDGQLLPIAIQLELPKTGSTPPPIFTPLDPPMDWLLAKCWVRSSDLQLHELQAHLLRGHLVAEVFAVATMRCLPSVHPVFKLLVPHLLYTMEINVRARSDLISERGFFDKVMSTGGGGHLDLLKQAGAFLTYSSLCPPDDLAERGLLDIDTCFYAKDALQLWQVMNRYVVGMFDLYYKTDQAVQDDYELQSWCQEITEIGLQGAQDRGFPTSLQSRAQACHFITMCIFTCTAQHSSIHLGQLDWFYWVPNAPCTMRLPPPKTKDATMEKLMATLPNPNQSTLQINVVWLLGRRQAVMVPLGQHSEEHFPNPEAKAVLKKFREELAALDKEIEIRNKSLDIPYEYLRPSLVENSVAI
Procedure, shortened: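 HT-22 cells were seeded at 8x10^3 per well and incubated overnight. They were challenged with 4 mM glutamate in DMEM/10% FCS. Inhibitor was given either with glutamate (1-20 µM; PD146176 at 1 µM) or added at 5 or 10 µM 2, 4, 6 or 8 h after glutamate. After 14-16 h, MTT was added at 0.5 mg/mL for 1 h at 37 °C. Formazan was dissolved in DMSO and read at 570 nm minus 630 nm background, expressed relative to control. Three experiments were run with 6-8 replicates each.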

[2] = target: T1, Polyunsaturated fatty acid lipoxygenase ALOX15 (Mus musculus); assay: Inhibition of 15-LOX-1 in mouse HT22 cells assessed as inhibition of glutamate-induced superoxide production in mitochondria at 10 uM incubated for 14 to 16 hrs by mitoSOX staining based FACS analysis; details: HT-22
Procedure, shortened: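 HT-22 cells were seeded at 5x10^4 per well and incubated overnight. They were then given 4 mM glutamate with or without 10 µM inhibitor or 1 µM PD146176 for 14-16 h. Cells were stained with MitoSOX at 2.5 µM final for 30 min at 37 °C, and fluorescence intensity was measured by flow cytometry (488 nm excitation). At least 3 experiments were run, each in triplicate.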

SMILES: CCCCNC(=O)c1cc(-c2ccccc2)sc1N
- inhibition [1]: Dose-dependent effect
- inhibition [2]: Active
